Experimental data reported in ChEMBL document CHEMBL1914457, “Syntheses of phenylpyrazolodiazepin-7-ones as conformationally rigid analogs of aminopyrazole amide scaffold and their antiproliferative effects on cancer cells” (Bioorg Med Chem, 2011).

Tests used:
U-937 = assay: Growth inhibition of human U937 cells after 24 hrs by thiazolyl blue tetrazolium bromide staining-based MTT assay; format: functional; settings: U-937, 24 h
How it was run: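 U937 cells kept in RPMI 1640 with 10% FBS, 1% penicillin/streptomycin and 25 mM HEPES at 37 °C, 5% CO2. Seeded at 5 × 10^3 cells/well and incubated 24 h before treatment. Compounds given as a threefold serial dilution over 12 points. Viability read by MTT reduction with thiazolyl blue tetrazolium bromide as absorbance at 570 nm.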

[1] = Growth inhibition of human A375P cells after 24 hrs by MTT assay; format: functional
How it was run: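 A375P cells grown in DMEM with 10% FBS and 1% penicillin/streptomycin at 37 °C, 5% CO2. Cells lifted with 0.05% trypsin-0.02% EDTA, seeded at 5 × 10^3 cells/well and held 24 h before treatment. Compounds given as a threefold serial dilution over 12 points. Viability read by MTT reduction (CellTiter 96) as absorbance at 590 nm; IC50 fitted from the curve.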

[2] = molecular target: T1, Serine/threonine-protein kinase mTOR (Homo sapiens, UniProt P42345); assay: Inhibition of MTOR
[3] = molecular target: T2, Phosphatidylinositol 4,5-bisphosphate 3-kinase catalytic subunit alpha isoform (Homo sapiens, UniProt P42336); assay: Inhibition of PI3Kalpha
T2 sequence (P42336 whole entry, canonical isoform): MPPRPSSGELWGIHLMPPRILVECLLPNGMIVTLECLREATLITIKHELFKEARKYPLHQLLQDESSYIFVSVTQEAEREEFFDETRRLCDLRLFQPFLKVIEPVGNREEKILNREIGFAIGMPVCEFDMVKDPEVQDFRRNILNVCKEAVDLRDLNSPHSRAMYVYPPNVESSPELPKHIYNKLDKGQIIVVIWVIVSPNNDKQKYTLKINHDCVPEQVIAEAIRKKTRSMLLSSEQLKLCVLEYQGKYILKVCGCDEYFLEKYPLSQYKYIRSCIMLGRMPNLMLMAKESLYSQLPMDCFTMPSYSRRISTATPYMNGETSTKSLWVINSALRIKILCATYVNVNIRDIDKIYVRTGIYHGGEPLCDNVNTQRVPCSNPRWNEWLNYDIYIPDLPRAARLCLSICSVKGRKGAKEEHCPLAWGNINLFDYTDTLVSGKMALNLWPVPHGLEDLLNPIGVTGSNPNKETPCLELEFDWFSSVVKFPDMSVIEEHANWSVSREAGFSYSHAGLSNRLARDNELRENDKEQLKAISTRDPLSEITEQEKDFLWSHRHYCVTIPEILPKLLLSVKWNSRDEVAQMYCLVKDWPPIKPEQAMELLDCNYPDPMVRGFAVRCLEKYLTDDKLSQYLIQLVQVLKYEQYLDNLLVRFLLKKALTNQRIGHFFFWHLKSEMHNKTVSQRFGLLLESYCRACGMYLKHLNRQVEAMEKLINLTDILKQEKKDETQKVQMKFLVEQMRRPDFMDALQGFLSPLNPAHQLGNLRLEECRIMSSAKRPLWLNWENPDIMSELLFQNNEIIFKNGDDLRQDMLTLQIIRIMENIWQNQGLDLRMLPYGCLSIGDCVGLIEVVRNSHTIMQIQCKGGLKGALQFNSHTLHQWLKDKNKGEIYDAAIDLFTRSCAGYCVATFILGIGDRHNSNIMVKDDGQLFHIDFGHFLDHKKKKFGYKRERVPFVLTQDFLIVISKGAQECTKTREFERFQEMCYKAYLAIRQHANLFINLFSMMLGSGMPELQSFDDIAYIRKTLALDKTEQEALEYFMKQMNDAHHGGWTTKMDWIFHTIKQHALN

[4] = molecular target: T3, RAF proto-oncogene serine/threonine-protein kinase (Homo sapiens, UniProt P04049); assay: Inhibition of human CRAF using [gamma-33P]ATP after 40 mins by scintillation counting
T3 sequence (P04049 whole entry): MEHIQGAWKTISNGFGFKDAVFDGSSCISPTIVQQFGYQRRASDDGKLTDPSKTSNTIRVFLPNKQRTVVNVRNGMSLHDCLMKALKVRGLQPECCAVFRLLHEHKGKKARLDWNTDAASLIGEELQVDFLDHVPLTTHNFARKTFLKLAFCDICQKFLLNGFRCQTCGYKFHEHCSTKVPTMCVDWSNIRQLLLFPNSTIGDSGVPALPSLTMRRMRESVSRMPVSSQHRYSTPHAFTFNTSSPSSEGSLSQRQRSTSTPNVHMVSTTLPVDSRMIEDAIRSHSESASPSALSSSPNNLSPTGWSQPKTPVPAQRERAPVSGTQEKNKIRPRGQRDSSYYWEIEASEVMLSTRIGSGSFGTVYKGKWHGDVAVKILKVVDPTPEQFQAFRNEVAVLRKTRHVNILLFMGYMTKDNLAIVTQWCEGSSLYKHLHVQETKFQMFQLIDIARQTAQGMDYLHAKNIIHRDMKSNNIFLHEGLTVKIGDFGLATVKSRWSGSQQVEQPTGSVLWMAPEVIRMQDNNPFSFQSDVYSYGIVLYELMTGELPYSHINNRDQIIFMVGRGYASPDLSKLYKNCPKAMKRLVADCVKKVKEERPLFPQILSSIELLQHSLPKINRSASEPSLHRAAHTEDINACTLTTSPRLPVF
How it was run: (§1)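 Human c-Raf (5–10 mU) was run in 25 mM Tris pH 7.5 with 0.02 mM EGTA, 10 mM Mg acetate and 0.66 mg/mL myelin basic protein as substrate. The reaction was started with Mg–[γ-33P]ATP (about 500 cpm/pmol; ATP concentration not stated) and run 40 min at room temperature. It was stopped with 3% phosphoric acid, spotted on P30 filtermat, washed in 75 mM phosphoric acid and methanol, and scintillation counted.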

[5] = molecular target: Serine/threonine-protein kinase B-raf (Homo sapiens, UniProt P15056, V600E); assay: Inhibition of BRAF V600E mutant
Chain of Serine/threonine-protein kinase B-raf (P15056 2-766 V600E limits assumed): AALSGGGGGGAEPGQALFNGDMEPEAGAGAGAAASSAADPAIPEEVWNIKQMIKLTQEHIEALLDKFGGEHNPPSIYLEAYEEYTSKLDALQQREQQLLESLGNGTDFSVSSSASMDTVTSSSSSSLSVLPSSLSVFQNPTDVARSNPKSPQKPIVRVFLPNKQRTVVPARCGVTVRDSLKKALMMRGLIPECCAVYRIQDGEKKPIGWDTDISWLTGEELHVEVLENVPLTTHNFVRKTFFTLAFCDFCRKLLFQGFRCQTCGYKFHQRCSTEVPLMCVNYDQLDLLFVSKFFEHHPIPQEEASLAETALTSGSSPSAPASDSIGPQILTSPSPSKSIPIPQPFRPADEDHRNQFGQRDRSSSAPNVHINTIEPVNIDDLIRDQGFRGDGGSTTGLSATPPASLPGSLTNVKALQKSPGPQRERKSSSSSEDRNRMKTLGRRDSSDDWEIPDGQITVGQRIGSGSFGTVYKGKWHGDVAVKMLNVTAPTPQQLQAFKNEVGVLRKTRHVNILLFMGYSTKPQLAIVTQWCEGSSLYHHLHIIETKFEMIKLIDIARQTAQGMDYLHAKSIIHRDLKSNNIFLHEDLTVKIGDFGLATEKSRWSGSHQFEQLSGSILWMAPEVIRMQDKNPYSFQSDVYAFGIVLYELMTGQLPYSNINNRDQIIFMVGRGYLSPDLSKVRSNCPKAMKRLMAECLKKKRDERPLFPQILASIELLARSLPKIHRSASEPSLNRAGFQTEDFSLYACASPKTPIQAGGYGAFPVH

[6] = molecular target: Tyrosine-protein kinase ABL1 (Homo sapiens) (UniProt P00519); assay: Inhibition of Abl1 at 10 uM
[7] = molecular target: RAC-alpha serine/threonine-protein kinase (Homo sapiens) (UniProt P31749); assay: Inhibition of AKT1 at 10 uM
[8] = molecular target: ALK tyrosine kinase receptor (Homo sapiens) (UniProt Q9UM73); assay: Inhibition of Alk at 10 uM
[9] = molecular target: Aurora kinase A (Homo sapiens) (UniProt O14965); assay: Inhibition of Aurora-A at 10 uM
[10] = tested on: Serine/threonine-protein kinase B-raf (Homo sapiens), P15056 [V600E]; assay: Inhibition of BRAF V599E mutant at 10 uM
[11] = molecular target: Cyclin-dependent kinase 1/cyclin B1 (Homo sapiens) (UniProt P06493+P14635); assay: Inhibition of CDK1/Cyclin B at 10 uM; format: protein-complex assay
[12] = molecular target: Cyclin-dependent kinase 2/cyclin E1 (Homo sapiens) (UniProt P24864+P24941); assay: Inhibition of CDK2/Cyclin E at 10 uM; format: protein-complex assay
[13] = molecular target: Mast/stem cell growth factor receptor Kit (Homo sapiens) (UniProt P10721); assay: Inhibition of cKIT at 10 uM
[14] = molecular target: Hepatocyte growth factor receptor (Homo sapiens) (UniProt P08581); assay: Inhibition of cMet at 10 uM
[15] = molecular target: Proto-oncogene tyrosine-protein kinase Src (Homo sapiens) (UniProt P12931); assay: Inhibition cSRC at 10 uM
[16] = molecular target: Epidermal growth factor receptor (Homo sapiens) (UniProt P00533); assay: Inhibition EGFR at 10 uM
[17] = molecular target: Mitogen-activated protein kinase 1 (Homo sapiens) (UniProt P28482); assay: Inhibition of ERK2 at 10 uM
[18] = molecular target: Focal adhesion kinase 1 (Homo sapiens) (UniProt Q05397); assay: Inhibition of FAK at 10 uM
[19] = molecular target: Fibroblast growth factor receptor 2 (Homo sapiens) (UniProt P21802); assay: Inhibition of FGFR2 at 10 uM
[20] = molecular target: Fibroblast growth factor receptor 3 (Homo sapiens) (UniProt P22607); assay: Inhibition of FGFR3 at 10 uM
[21] = molecular target: Receptor-type tyrosine-protein kinase FLT3 (Homo sapiens) (UniProt P36888); assay: Inhibition of FLT3 at 10 uM
[22] = molecular target: Macrophage colony-stimulating factor 1 receptor (Homo sapiens) (UniProt P07333); assay: Inhibition of FMS at 10 uM
[23] = molecular target: Glycogen synthase kinase-3 beta (Homo sapiens) (UniProt P49841); assay: Inhibition of GSK3-beta at 10 uM
[24] = molecular target: Insulin-like growth factor 1 receptor (Homo sapiens) (UniProt P08069); assay: Inhibition of IGF1R at 10 uM
[25] = molecular target: Tyrosine-protein kinase JAK3 (Homo sapiens) (UniProt P52333); assay: Inhibition of JAK3 at 10 uM
[26] = molecular target: Mitogen-activated protein kinase 8 (Homo sapiens) (UniProt P45983); assay: Inhibition of JNK1 at 10 uM
[27] = molecular target: Mitogen-activated protein kinase 10 (Homo sapiens) (UniProt P53779); assay: Inhibition of JNK3 at 10 uM
Chain of Mitogen-activated protein kinase 10 (Homo sapiens) (P53779 whole entry): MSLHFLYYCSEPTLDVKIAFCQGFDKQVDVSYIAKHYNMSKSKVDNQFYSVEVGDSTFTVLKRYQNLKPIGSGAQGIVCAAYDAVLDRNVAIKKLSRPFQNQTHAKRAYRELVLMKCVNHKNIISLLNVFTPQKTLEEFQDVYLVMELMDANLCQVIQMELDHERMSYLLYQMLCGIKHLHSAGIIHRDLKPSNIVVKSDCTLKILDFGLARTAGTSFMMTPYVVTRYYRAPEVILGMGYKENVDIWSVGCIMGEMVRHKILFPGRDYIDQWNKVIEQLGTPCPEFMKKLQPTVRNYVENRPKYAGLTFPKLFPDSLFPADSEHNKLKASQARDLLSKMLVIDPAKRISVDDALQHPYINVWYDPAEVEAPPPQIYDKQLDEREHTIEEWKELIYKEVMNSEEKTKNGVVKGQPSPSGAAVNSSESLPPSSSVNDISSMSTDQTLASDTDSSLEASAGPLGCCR

[28] = molecular target: Vascular endothelial growth factor receptor 2 (Homo sapiens) (UniProt P35968); assay: Inhibition of KDR at 10 uM
[29] = molecular target: Tyrosine-protein kinase Lck (Homo sapiens) (UniProt P06239); assay: Inhibition of LCK at 10 uM
[30] = molecular target: Tyrosine-protein kinase Lyn (Homo sapiens) (UniProt P07948); assay: Inhibition of LYN at 10 uM
[31] = molecular target: Dual specificity mitogen-activated protein kinase kinase 1 (Homo sapiens) (UniProt Q02750); assay: Inhibition of MEK1 at 10 uM
[32] = molecular target: T1, Serine/threonine-protein kinase mTOR; assay: Inhibition of MTOR at 10 uM
[33] = molecular target: Mitogen-activated protein kinase 14 (Homo sapiens) (UniProt Q16539); assay: Inhibition of p38alpha at 10 uM
[34] = molecular target: T2, Phosphatidylinositol 4,5-bisphosphate 3-kinase catalytic subunit alpha isoform; assay: Inhibition of PI3Kalpha at 10 uM
[35] = molecular target: Serine/threonine-protein kinase PLK1 (Homo sapiens) (UniProt P53350); assay: Inhibition of PLK1 at 10 uM
Chain of Serine/threonine-protein kinase PLK1 (Homo sapiens) (P53350 whole entry): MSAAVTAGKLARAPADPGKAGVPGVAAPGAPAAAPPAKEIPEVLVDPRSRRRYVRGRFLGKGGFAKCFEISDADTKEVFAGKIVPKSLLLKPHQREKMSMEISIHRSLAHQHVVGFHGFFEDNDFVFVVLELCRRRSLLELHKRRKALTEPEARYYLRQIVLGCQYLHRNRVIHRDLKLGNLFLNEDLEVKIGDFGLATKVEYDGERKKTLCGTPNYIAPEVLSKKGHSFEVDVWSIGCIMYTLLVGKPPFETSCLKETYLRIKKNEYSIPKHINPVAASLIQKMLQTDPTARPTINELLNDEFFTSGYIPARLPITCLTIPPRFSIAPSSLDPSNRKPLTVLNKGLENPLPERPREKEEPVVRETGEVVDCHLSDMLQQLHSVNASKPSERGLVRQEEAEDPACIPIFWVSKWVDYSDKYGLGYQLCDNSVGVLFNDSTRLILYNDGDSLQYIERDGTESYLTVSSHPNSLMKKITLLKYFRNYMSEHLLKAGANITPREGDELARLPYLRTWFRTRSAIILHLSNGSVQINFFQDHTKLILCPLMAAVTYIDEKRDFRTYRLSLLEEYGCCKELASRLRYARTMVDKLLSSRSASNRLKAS

[36] = molecular target: T3, RAF proto-oncogene serine/threonine-protein kinase; assay: Inhibition of human CRAF using [gamma-33P]ATP at 10 uM after 40 mins by scintillation counting; how it was run: as §1
[37] = molecular target: Macrophage-stimulating protein receptor (Homo sapiens) (UniProt Q04912); assay: Inhibition of RON at 10 uM
Chain of Macrophage-stimulating protein receptor (Homo sapiens) (Q04912 25-304 limits assumed): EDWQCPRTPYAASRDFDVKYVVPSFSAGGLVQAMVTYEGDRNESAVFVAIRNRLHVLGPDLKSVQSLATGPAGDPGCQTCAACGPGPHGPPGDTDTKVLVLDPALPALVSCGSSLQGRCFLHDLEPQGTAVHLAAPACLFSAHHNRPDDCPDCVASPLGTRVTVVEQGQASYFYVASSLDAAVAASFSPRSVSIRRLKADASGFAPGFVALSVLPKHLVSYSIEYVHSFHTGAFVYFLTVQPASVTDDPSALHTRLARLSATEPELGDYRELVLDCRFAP
Chain of Macrophage-stimulating protein receptor (Homo sapiens) (Q04912 310-1400 limits assumed): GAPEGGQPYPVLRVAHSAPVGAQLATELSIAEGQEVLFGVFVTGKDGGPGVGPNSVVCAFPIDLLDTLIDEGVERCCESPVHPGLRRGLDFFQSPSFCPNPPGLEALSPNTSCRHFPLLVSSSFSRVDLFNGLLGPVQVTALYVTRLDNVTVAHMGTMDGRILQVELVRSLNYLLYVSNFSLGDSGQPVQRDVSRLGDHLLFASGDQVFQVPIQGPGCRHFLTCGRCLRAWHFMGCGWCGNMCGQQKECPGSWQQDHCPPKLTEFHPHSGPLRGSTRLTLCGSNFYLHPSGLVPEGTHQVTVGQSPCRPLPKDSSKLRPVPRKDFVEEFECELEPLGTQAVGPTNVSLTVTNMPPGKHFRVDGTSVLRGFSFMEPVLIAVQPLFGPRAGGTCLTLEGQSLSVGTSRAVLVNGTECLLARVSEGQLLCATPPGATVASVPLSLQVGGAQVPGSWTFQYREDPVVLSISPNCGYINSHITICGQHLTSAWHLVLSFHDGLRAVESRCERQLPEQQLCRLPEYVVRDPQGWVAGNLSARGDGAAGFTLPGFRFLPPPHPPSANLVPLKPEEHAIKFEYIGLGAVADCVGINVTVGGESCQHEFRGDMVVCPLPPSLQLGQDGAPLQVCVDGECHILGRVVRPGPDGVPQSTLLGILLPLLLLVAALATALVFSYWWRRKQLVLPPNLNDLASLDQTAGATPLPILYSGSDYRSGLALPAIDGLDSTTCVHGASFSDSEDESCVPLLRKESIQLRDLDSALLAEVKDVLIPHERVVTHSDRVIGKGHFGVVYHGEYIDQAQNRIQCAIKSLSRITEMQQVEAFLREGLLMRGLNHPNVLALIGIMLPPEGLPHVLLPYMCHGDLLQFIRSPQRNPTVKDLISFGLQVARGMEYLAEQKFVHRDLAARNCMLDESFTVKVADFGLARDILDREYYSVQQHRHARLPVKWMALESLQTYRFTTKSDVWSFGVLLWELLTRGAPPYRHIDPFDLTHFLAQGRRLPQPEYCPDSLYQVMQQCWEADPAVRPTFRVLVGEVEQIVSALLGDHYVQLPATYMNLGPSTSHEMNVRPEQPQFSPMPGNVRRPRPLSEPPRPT

[38] = molecular target: Proto-oncogene tyrosine-protein kinase ROS (Homo sapiens) (UniProt P08922); assay: Inhibition of ROS at 10 uM
[39] = molecular target: Tyrosine-protein kinase SYK (Homo sapiens) (UniProt P43405); assay: Inhibition of SYK at 10 uM
[40] = molecular target: BDNF/NT-3 growth factors receptor (Homo sapiens) (UniProt Q16620); assay: Inhibition of TRKB at 10 uM

## O=C1CC(c2cccc(NC(=O)c3cc(N4CCOCC4)cc(C(F)(F)F)c3)c2)=Nc2cnn(Cc3ccccc3)c2N1
U-937
  GI50: > 30000 nM
[1]
  GI50: > 30000 nM

## O=C1CC(c2ccc(NC(=O)c3ccc(Cl)c(C(F)(F)F)c3)cc2)=Nc2cnn(Cc3ccccc3)c2N1
U-937
  GI50: 60 nM
[1]
  GI50: 13100 nM

## COc1ccc(Cn2ncc3c2NC(=O)CC(c2cccc(NC(=O)Nc4ccc(C(F)(F)F)cc4)c2)=N3)cc1
U-937
  GI50: 110 nM
[1]
  GI50: 770 nM

## O=c1cc(N2CCOCC2)oc2c(-c3ccccc3)cccc12 [LY-294002]
[2]
  IC50: 6800 nM

## O=C1CC(c2cccc(NC(=O)c3ccc(N4CCOCC4)c(C(F)(F)F)c3)c2)=Nc2cnn(Cc3ccccc3)c2N1
U-937
  GI50: 1750 nM
[1]
  GI50: 2910 nM

## O=C1CC(c2cccc(NC(=O)c3ccc(Cl)c(C(F)(F)F)c3)c2)=Nc2cnn(Cc3ccccc3)c2N1
[3]
  IC50: 2150 nM
[4]
  IC50: 961 nM
[5]; read-out: IC50
  IC50: 655 nM
U-937
  GI50: 60 nM
[1]
  GI50: 430 nM
[6]
  inhibition: 0%
[7]
  inhibition: 0%
[8]
  inhibition: 0%
[9]
  inhibition: 6.5%
[10]
  inhibition: 85.6%
[11]
  inhibition: 7%
[12]
  inhibition: 0.9%
[13]
  inhibition: 3.6%
[14]
  inhibition: 1.3%
[15]
  inhibition: 4.3%
[16]
  inhibition: 1.6%
[17]
  inhibition: 0%
[18]
  inhibition: 0%
[19]
  inhibition: 0%
[20]
  inhibition: 0%
[21]
  inhibition: 19.3%
[22]
  inhibition: 0.5%
[23]
  inhibition: 17.8%
[24]
  inhibition: 1.9%
[25]
  inhibition: 0%
[26]
  inhibition: 0%
[27]
  inhibition: 0%
[28]
  inhibition: 0%
[29]
  inhibition: 5.6%
[30]
  inhibition: 4.6%
[31]
  inhibition: 0%
[32]
  inhibition: 0%
[33]
  inhibition: 0%
[34]
  inhibition: 75.2%
[35]
  inhibition: 0%
[36]
  inhibition: 92.9%
[37]
  inhibition: 4.4%
[38]
  inhibition: 0%
[39]
  inhibition: 0%
[40]
  inhibition: 0.2%

## CNC(=O)c1cc(Oc2ccc(NC(=O)Nc3ccc(Cl)c(C(F)(F)F)c3)cc2)ccn1 [SORAFENIB]
U-937
  GI50: 2850 nM
[1]
  GI50: 5580 nM

## Cc1cn(-c2cc(C(=O)Nc3ccc(C4=Nc5cnn(Cc6ccccc6)c5NC(=O)C4)cc3)cc(C(F)(F)F)c2)cn1
U-937
  GI50: > 30000 nM
[1]
  GI50: > 30000 nM

## COc1ccc(Cn2ncc3c2NC(=O)CC(c2cccc(NC(=O)Nc4ccc(Cl)cc4)c2)=N3)cc1
U-937
  GI50: 580 nM
[1]
  GI50: 640 nM

## COc1ccc(Cn2ncc3c2NC(=O)CC(c2cccc(NC(=O)Nc4ccc(Cl)c(Cl)c4)c2)=N3)cc1
U-937
  GI50: 14900 nM
[1]
  GI50: 3860 nM

## O=C1CC(c2cccc(NC(=O)Nc3ccc(Cl)c(C(F)(F)F)c3)c2)=Nc2cnn(Cc3ccccc3)c2N1
[4]
  IC50: 668 nM
[5]
  IC50: Not Active
U-937
  GI50: 7310 nM
[1]
  GI50: 4450 nM

## O=C1CC(c2ccc(NC(=O)Nc3ccc(Cl)c(C(F)(F)F)c3)cc2)=Nc2cnn(Cc3ccccc3)c2N1
U-937
  GI50: 8680 nM
[1]
  GI50: 1190 nM

## O=C1CC(c2ccc(NC(=O)Nc3ccc(Cl)c(C(F)(F)F)c3)cc2)=Nc2cn[nH]c2N1
U-937
  GI50: > 30000 nM
[1]
  GI50: > 30000 nM

## O=C1CC(c2cccc(NC(=O)Nc3ccc(Cl)c(Cl)c3)c2)=Nc2cn[nH]c2N1
U-937
  GI50: > 30000 nM
[1]
  GI50: > 30000 nM

## COc1ccc(Cn2ncc3c2NC(=O)CC(c2cccc(NC(=O)Nc4cc(N5CCOCC5)cc(C(F)(F)F)c4)c2)=N3)cc1
U-937
  GI50: > 30000 nM
[1]
  GI50: 3320 nM

## COc1ccc(Cn2ncc3c2NC(=O)CC(c2ccc(NC(=O)Nc4ccc(Cl)c(C(F)(F)F)c4)cc2)=N3)cc1
U-937
  GI50: 7290 nM
[1]
  GI50: 3930 nM

## COc1ccc(Cn2ncc3c2NC(=O)CC(c2cccc(NC(=O)Nc4cc(Cl)cc(Cl)c4)c2)=N3)cc1
U-937
  GI50: 6480 nM
[1]
  GI50: 780 nM

## O=C1CC(c2ccc(NC(=O)Nc3cccc(Cl)c3)cc2)=Nc2cnn(Cc3ccccc3)c2N1
U-937
  GI50: 670 nM
[1]
  GI50: 2070 nM

## Cc1cn(-c2cc(C(=O)Nc3cccc(C4=Nc5cnn(Cc6ccccc6)c5NC(=O)C4)c3)cc(C(F)(F)F)c2)cn1
U-937
  GI50: > 30000 nM
[1]
  GI50: > 30000 nM

## COc1ccc(Cn2ncc3c2NC(=O)CC(c2cccc(NC(=O)Nc4cccc(Cl)c4)c2)=N3)cc1
U-937
  GI50: 630 nM
[1]
  GI50: 910 nM

## COc1ccc(Cn2ncc3c2NC(=O)CC(c2cccc(NC(=O)Nc4cccc(C(F)(F)F)c4)c2)=N3)cc1
U-937
  GI50: 280 nM
[1]
  GI50: 250 nM

## O=C1CC(c2ccc(NC(=O)c3ccc(N4CCOCC4)c(C(F)(F)F)c3)cc2)=Nc2cnn(Cc3ccccc3)c2N1
U-937
  GI50: 210 nM
[1]
  GI50: 16400 nM

## Cc1cn(-c2cc(NC(=O)Nc3ccc(C4=Nc5cnn(Cc6ccccc6)c5NC(=O)C4)cc3)cc(C(F)(F)F)c2)cn1
U-937
  GI50: > 30000 nM
[1]
  GI50: > 30000 nM

## O=C1CC(c2cccc(NC(=O)Nc3ccc(Cl)cc3)c2)=Nc2cn[nH]c2N1
U-937
  GI50: > 30000 nM
[1]
  GI50: > 30000 nM
